The values that follow come from ChEMBL document CHEMBL3232915, “Discovery, optimization, and characterization of novel D2 dopamine receptor selective antagonists” (J Med Chem, 2014).

Data set [1] addresses T1, D(2) dopamine receptor (Homo sapiens, UniProt P14416). The data set is described as follows: Antagonist activity at D2 receptor (unknown origin) expressed in Flp-In TREx 293 cells coexpressing chimeric Gqi5 protein assessed as calcium accumulation by Fluo-8AM dye based fluorescence analysis. The format is functional, cell-based.
Data set [2] addresses T1, D(2) dopamine receptor. The data set is described as follows: Antagonist activity at ProLink-tagged D2 receptor (unknown origin) expressed in CHO cells assessed as inhibition of dopamine-stimulated beta-arrestin binding treated for 90 mins prior to dopamine challenge by PathHunter DiscoveRx assay. The data set is classed as cell-based.
Data set [3] has as its target T2, D(3) dopamine receptor (Homo sapiens, UniProt P35462). Briefly: Antagonist activity at ProLink-tagged D3 receptor (unknown origin) expressed in CHO cells assessed as inhibition of dopamine-stimulated beta-arrestin binding treated for 90 mins prior to dopamine challenge by PathHunter DiscoveRx assay. The data set is classed as cell-based.
For data set [4], the target named is T1, D(2) dopamine receptor. The data set is described as follows: Displacement of [3H]methylspiperone from human D2L receptor expressed in HEK cell membrane after 90 mins by scintillation counting analysis. The data set is classed as cell membranes, HEK293. In general terms: Displacement assays read how much labelled ligand stays bound in the presence of the test substance.

Data set [5] has as its target T2, D(3) dopamine receptor. The data set is described as follows: Displacement of [3H]methylspiperone from human D3 receptor expressed in HEK293 cell membrane after 90 mins by scintillation counting analysis. The format is cell membranes.
Data set [6] relates to CHO. The data set is described as follows: Ratio of AC50 for ProLink-tagged D3 receptor (unknown origin) expressed in CHO cells to AC50 for ProLink-tagged D2 receptor (unknown origin) expressed in CHO cells by beta-arrestin assay. The data set is classed as cell-based. To be noted: Homo sapiens.
Data set [7] concerns HEK293. The data set is described as follows: Ratio of Ki for human D3 receptor expressed in HEK293 cell membrane to Ki for human D2L receptor expressed in HEK cell membrane. The format is cell-based. A digest of the protocol: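 Competition binding with [3H]methylspiperone on membranes from stable HEK cells. […] Incubation 90 min at room temperature in EBSS with sodium metabisulfite, nonspecific binding with 4 µM (+)-butaclamol, then GF/C filtration and scintillation counting. Ki from IC50 via Cheng–Prusoff.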

The subject of data set [8] is Plasma. Briefly: Stability of the compound in human plasma assessed as compound remaining after 2 hrs. The format is ADME, cell-free.
Data set [9] deals with Caco-2. The data set is described as follows: Apparent permeability from apical to basolateral side in human Caco2 cells. The format is ADME, cell-based. For orientation: Caco-2 cells form a polarised layer with tight junctions and transporters.
Data set [10] deals with Caco-2. Briefly: Apparent permeability from basolateral to apical side in human Caco2 cells. The data set is classed as ADME, cell-based.
Data set [11] deals with Brain. The data set is described as follows: Cmax in C57BL/6 mouse brain at 30 mg/kg, ip administered as single dose measured within 15 mins after drug challenge. The data set is classed as ADME, organism-based. On the set-up: dose 30 mg/kg, route intraperitoneal. To be noted: in vivo, 0.25 h. A digest of the protocol:
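Male C57BL/6 mice (N = 3) got a single 30 mg/kg ip dose in 10% NMP + 20% PEG 400 + 70% of 25% HP-β-CD in water. Plasma and brain concentration–time profiles were measured.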

The test system of data set [12] is Liver. Briefly: Intrinsic half-life in mouse liver microsomes. The format is ADME. On the technique in general: Liver microsomes are a subcellular fraction often used to study metabolism.
Data set [13] is described as follows: Aqueous kinetic solubility of the compound in PBS buffer. The format is physicochemical.
Data set [14] concerns Plasma. The data set is described as follows: Stability of the compound in mouse plasma assessed as compound remaining after 2 hrs. The format is ADME, cell-free.

T1 sequence (P14416 whole entry): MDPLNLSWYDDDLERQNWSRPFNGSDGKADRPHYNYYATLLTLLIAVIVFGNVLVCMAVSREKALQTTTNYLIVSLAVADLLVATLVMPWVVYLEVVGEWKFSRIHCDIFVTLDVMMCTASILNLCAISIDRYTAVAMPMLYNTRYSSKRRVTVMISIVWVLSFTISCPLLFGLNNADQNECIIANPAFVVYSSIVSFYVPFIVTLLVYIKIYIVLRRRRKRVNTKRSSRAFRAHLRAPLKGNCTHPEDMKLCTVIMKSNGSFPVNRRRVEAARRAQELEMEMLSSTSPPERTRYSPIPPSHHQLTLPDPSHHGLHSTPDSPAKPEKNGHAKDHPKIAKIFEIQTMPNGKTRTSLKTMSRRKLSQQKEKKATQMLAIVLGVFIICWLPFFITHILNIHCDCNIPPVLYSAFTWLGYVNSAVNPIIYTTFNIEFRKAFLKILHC
T2 sequence (P35462 whole entry): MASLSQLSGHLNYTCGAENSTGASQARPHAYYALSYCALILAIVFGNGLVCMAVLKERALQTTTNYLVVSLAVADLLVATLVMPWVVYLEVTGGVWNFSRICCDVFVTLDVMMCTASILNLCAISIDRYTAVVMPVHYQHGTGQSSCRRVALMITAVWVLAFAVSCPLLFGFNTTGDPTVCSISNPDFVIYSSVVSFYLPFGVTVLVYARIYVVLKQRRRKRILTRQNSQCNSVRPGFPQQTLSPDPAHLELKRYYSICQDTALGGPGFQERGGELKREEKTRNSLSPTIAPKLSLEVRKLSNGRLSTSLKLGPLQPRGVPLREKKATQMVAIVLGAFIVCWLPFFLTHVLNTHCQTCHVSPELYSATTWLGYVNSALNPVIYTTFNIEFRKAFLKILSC

As for `CCN1C(=O)c2ccccc2[S@+]([O-])c2ccc(C(=O)NCc3ccc(F)cc3)cc21`, the AC50 in data set [1] amounted to 56 nM; in [2], 576 nM; in data set [3], 3240 nM. Moreover, the Ki was determined as 90 nM in [4] and 230 nM in data set [5]. The Ratio in [6] is 5.6. For the same molecule, the Ratio Ki in data set [7] was determined as 2.6.

For `CN1C(=O)c2ccccc2[S@+]([O-])c2ccc(C(=O)NCCN3CCCC3)cc21`, the AC50 was 70 nM in data set [1], 363 nM in [2] and 4570 nM in data set [3]. Besides, the Ki in [4] worked out at 210 nM; in data set [5] it was 350 nM. Moreover, the Ratio in [6] came to 12.6. In addition, in data set [7], the Ratio Ki is 1.7.

In the case of `CCN1C(=O)c2ccccc2[S@+]([O-])c2ccc(C(=O)N[C@H](C)c3ccc4ccccc4c3)cc21`, the AC50 worked out at 353 nM in data set [1], 2890 nM in data set [2] and 32400 nM in data set [3]. For the same molecule, the Ki came out at 290 nM in data set [4] and 3400 nM in [5]. Further, in data set [6], the Ratio stood at 11.2. For the same molecule, the Ratio Ki in data set [7] stood at 11.7.

For `CCN1C(=O)c2ccccc2[S@+]([O-])c2ccc(C(=O)N[C@H](C)c3ccc(Br)cc3)cc21`, the AC50 turned out to be 223 nM in [1], 1290 nM in [2] and 9130 nM in [3]. Moreover, the inhibition constant Ki in data set [4] turned out to be 530 nM; in data set [5] it was 880 nM. Besides, the Ratio in data set [6] was found to be 7.1. The Ratio Ki in [7] is 1.7.

For the molecule `CN1C(=O)c2ccccc2[S@+]([O-])c2ccc(C(=O)NCc3cccnc3)cc21`, the AC50 in data set [1] was found to be 445 nM; in [2] it was 2890 nM; in [3] it was 14500 nM. The values for the Ki in data set [4] and in [5] were 310 nM and 21000 nM, respectively. Also, the Ratio in data set [6] is 5. In data set [7], the Ratio Ki turned out to be 70.

As for `CN1C(=O)c2ccccc2[S@+]([O-])c2ccc(C(=O)NCCc3cccs3)cc21`, the Stability is 98.4% in data set [8] and 95.2% in [14]. Besides, the figures for the Papp in [9] and in data set [10] were 18.8 ×10⁻⁶ cm/s and 23.8 ×10⁻⁶ cm/s, respectively. The Cmax in [11] was 4.19 µmol/kg. In addition, the t1/2 in data set [12] was 24.7 min. This molecule had a Ki in data set [5] of 4100 nM. Also, the Kinetic_solubility in [13] was 113.3 µM.

The AC50 is the midpoint of the concentration-response curve, whichever way the signal moves. The term Ki denotes the dissociation constant of the complex between target and ligand, obtained from inhibition or displacement. Read a low Ki as tighter binding. A word on the Papp: it is the rate of passage across a membrane or cell layer, normalised by area and donor concentration.
